# TRPC6 inhibitor = inhibitors of mouse TRPC6 channel; Q61143; HEK293-TRPC6, membrane potential dye, ACh-evoked depolarization; active compounds read low; B-score at 10 µM; actives 1.1% (n = 310,000); AID 2553;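 active means B-score under library mean minus 3 SD, initial fluorescence not abnormally high, positive integrated signal ratio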;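 further: B-score derived from integrated fluorescence ratio over the kinetic read; more negative B-score means stronger inhibition of depolarization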
# Target sequence (Q61143 whole entry, looked up): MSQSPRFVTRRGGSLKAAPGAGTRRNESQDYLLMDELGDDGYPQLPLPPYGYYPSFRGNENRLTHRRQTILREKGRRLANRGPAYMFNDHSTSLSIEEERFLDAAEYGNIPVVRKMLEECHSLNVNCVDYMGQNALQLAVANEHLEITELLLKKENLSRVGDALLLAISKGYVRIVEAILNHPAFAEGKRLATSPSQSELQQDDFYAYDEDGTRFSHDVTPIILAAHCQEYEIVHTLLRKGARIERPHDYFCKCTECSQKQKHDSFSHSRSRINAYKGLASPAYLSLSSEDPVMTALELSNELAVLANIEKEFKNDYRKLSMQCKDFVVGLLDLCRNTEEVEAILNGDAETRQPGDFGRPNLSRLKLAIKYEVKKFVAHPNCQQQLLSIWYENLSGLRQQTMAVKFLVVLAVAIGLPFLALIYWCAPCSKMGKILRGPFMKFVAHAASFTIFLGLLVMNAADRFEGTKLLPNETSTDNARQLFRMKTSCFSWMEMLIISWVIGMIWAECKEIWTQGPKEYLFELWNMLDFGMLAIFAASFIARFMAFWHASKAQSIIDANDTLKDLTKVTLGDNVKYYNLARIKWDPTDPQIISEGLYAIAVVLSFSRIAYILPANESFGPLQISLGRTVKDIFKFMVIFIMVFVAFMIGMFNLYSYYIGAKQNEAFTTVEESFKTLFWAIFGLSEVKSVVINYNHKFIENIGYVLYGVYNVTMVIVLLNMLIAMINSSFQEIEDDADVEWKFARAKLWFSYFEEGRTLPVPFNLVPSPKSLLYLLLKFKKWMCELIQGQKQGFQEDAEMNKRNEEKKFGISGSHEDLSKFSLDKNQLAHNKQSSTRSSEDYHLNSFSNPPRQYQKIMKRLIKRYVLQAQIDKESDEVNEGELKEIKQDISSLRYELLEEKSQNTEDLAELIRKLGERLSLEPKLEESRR
# TRPC4 PAM = TRPC4 (mouse) allosteric potentiation; Q9QUQ5; HEK293 TRPC4beta/mu-opioid, DAMGO EC20, Fluo-4 Ca2+ flux; active compounds read high; B-score at 10 µM; actives 0.42% (n = 310,000);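 active means B-score of calcium response area above 5 SD of library B-scores, with initial fluorescence ratio within 5 SD of library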;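 further: B-score of integrated fluorescence ratio over time as area under calcium response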
# TRPC6 act = mouse TRPC6 channel activation. Q61143. HEK293-TRPC6 membrane potential dye fluorescence; active compounds read high. B-score at 10 µM. actives 0.13% (n = 310,000);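 active means B-score of the integrated fluorescence ratio above library mean plus 3 SD, and starting fluorescence ratio within library mean plus 5 SD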;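 further: higher score means more depolarization so channel activation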
# TRPC4 agonist = opens the mouse TRPC4 cation channel. actives 0.49% (n = 310,000). HEK293 TRPC4beta/mu-opioid, Fluo4 calcium fluorescence; active compounds read high. B-score at 10 µM;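 active means B-score above 5 SD of library B-scores, and initial fluorescence ratio not above library mean plus 5 SD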;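 further: positive B-score marks a calcium rise read as TRPC4 activation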
#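 Incubation: 45 min room-temperature Fluo4 loading, 110 s read / System: HEK293 cells stably co-expressing mouse TRPC4beta and mu-opioid receptor / Signal: Fluo4 fluorescence, kinetic / Control set: buffer (low) and maximal DAMGO (high) / Measure: integrated baseline-normalised fluorescence ratio, converted to per-well B score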
# TRPC4 block = blocks the mouse TRPC4 cation channel | HEK293 TRPC4beta/mu-opioid, DAMGO-evoked Fluo4 calcium flux; active compounds read low | Q9QUQ5 | AID 2247 | B-score at 10 µM | actives 0.39% (n = 300,000);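 active means B-score over 3 SD under the library average, no early fluorescence shift, positive overall ratio signal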
#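 System: stable TRPC4beta/mu-opioid receptor HEK293 cells; Dosing: single-point compound dosing; Measured by: Fluo4 Ca2+ flux fluorescence; Read-out basis: per-well B score of integrated baseline-normalized Fluo4 ratio.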
# TRPC4 sel inh 2 = second check of whether TRPC6 inhibitors also affect mouse TRPC4; HEK293 TRPC4/MOR, membrane potential dye fluorescence; channel activated by saturating DAMGO dose; actives 42% (n = 920); inhibition, % at 10 µM; shares compounds with TRPC6 inhibitor; AID 2776;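 active means compounds whose fluorescence signal differed from control wells by over 3 SD, either direction, in both duplicate plates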
# TRPC4 spec = mouse TRPC4 off-target activity of TRPC6 inhibitors; shares compounds with TRPC6 inhibitor; HEK293 TRPC4/mu-opioid, membrane potential fluorescence; activity change, negative = inhibition, % at 10 µM; actives 61% (n = 920); AID 2777;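 active means rise or fall in signal beyond 3 SD of buffer-only wells in both replicate plates, either sign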;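 further: integrated kinetic ratio of fluorescence range over baseline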
# HEK293 MPD ctr 2-1 = second check of TRPC6 inhibitor effects in parental HEK293 cells. shares compounds with TRPC6 inhibitor. parental HEK293 membrane potential dye fluorescence; maximal acetylcholine challenge after compound addition. signal change vs control, % at 10 µM. actives 31% (n = 920);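 active means membrane potential signal moving either way by over 3 SD of the maximum-effect control, in both duplicate plates, meaning non-specific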
# HEK293 MPD ctr-1 = checks TRPC6 inhibitor effects in parental HEK293 cells | shares compounds with TRPC6 inhibitor | parental HEK293 membrane potential dye fluorescence | membrane potential signal change, % at 10 µM | actives 60% (n = 920) | AID 2780;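 active means membrane potential signal shifting up or down by more than 3 SD of buffer-only wells, on both duplicate plates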
# HEK293 MPD ctr-2 = checks TRPC6 modulator effects in parental HEK293 cells; shares compounds with TRPC6 inhibitor; membrane potential dye fluorescence; membrane potential signal change, % at 10 µM; actives 51% (n = 2,400); AID 488924;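 active means membrane potential signal moves up or down beyond 5 SD from buffer-only wells, on both duplicate plates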
# HEK293 MPD ctr 2-2 = second counter-screen for TRPC6 modulators: effect in parental HEK293 cells | shares compounds with TRPC6 inhibitor | membrane potential dye fluorescence; after compound, maximal acetylcholine stimulation | inhibition, % at 10 µM | actives 14% (n = 2,400) | AID 488926;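 active means membrane potential signal drops by more than 5 SD from the mean control signal, in both duplicate plates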;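 further: plate controls were acetylcholine ECmax control wells for no effect and buffer only wells for full effect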
# TRPC4/MOR mod = selectivity of TRPC6 modulators against mouse TRPC4 | actives 69% (n = 2,400) | AID 488927 | percent change from control (negative = decrease, positive = increase), % at 10 µM | shares compounds with TRPC6 inhibitor | HEK293 TRPC4/mu-opioid, membrane potential fluorescence;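 active means membrane potential signal moved up or down beyond 5 SD of buffer control wells, in both duplicate plates, actives on both sides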;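 further: plate controls were assay buffer wells for no effect and DAMGO maximal-effect wells for full effect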
# TRPC4/MOR inh 2 = mouse TRPC4 off-target activity of TRPC6 modulators, second screen; shares compounds with TRPC6 inhibitor; HEK293 TRPC4/mu-opioid, membrane potential dye fluorescence; stimulated with maximal-effect DAMGO; inhibition, % at 10 µM; actives 55% (n = 2,400);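 active means drop in membrane potential signal beyond 5 SD of the control wells in both duplicate plates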;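 further: TRPC4 counter screen for TRPC6 hits run under conditions tuned for TRPC6 not TRPC4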
# TRPC6 inh conf = mouse TRPC6 inhibitor confirmation | shares compounds with TRPC6 inhibitor | HEK293-TRPC6, membrane potential dye, ACh-evoked depolarization | inhibition, % at 10 µM | actives 43% (n = 3,300) | AID 488960;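 active means fluorescence ratio falls more than 5 SD below the full-stimulation control mean, in both duplicate runs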;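 further: integrated fluorescence ratio of peak minus minimum over baseline after agonist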
# TRPC6 act conf = mouse TRPC6 activator confirmation | HEK293-TRPC6 membrane potential dye fluorescence, FDSS | shares compounds with TRPC6 inhibitor | actives 11% (n = 2,800) | AID 488961 | activation, % at 10 µM;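 active means ratio signal rise beyond 5 SD above unstimulated control wells' mean, seen in both duplicate runs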;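 further: plate controls were buffer EC0 wells for no effect and acetylcholine ECmax response for full effect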
# Starred values were filed as active, the others as inactive; i = inactive; · = no result shown; + = active, no number. An excerpt weighted towards active compounds, which were near 2.3% of everything screened.
SMILES,TRPC6 inhibitor,TRPC4 PAM,TRPC6 act,TRPC4 agonist,TRPC4 block,HEK293 MPD ctr-2,HEK293 MPD ctr 2-2,TRPC4/MOR mod,TRPC4/MOR inh 2,TRPC6 inh conf,TRPC6 act conf,others
CCCC[n+]1c2ccccc2cc2ccccc21,-6.3*,i,i,i,-5*,-170%*,i,-100%*,74%*,56%*,i,
Brc1ccc(-c2nc3ncccn3c2NC2CCCCC2)o1,-5*,i,i,i,i,116%*,i,22%*,36%*,i,i,
COc1ccc(NS(=O)(=O)c2cccc(C(=O)NCC(c3ccco3)N(C)C)c2)cc1 (configuration not stated),i,i,i,i,i,·,·,·,·,·,·,
NNc1ccc2c(C(F)(F)F)cc(C(F)(F)F)nc2n1,i,i,i,i,i,·,·,·,·,·,·,
CCC(=O)c1cn(CC(=O)Nc2cccc(C)c2)c2ccccc12,i,i,i,i,i,·,·,·,·,·,·,
O=[N+]([O-])c1ccc(C[n+]2cccc3c4ccccc4ccc32)cc1,-6*,i,i,i,i,-434%*,i,-61%*,64%*,51%*,i,
CC(=O)c1cnc(Nc2nc(C)c3ccccc3n2)nc1C,i,i,i,i,i,·,·,·,·,·,·,
Fc1ccc(C(CCNCc2ccccn2)c2ccc(Cl)cc2)cc1 (configuration not stated),-5.2*,i,i,i,i,188%*,i,31%*,74%*,i,·,
c1cnc2ccc(C(c3nnnn3C3CCCC3)N3CCSCC3)cc2c1 (configuration not stated),-6.2*,i,19*,i,i,120%*,i,32%*,i,98%*,148%*,
CCN1C(=O)[C@H]2[C@@H](c3ccc(-c4ccc(C(C)=O)cc4)cc3)N3CCCC[C@@]3(C(=O)OC)[C@H]2C1=O,i,i,i,i,i,·,·,·,·,·,·,
Cc1cc(C)c2nc3sc(C(=O)N4CCOCC4)c(N)c3cc2c1,-5*,i,23*,i,i,900%*,83%*,189%*,i,i,297%*,
CCn1c2ccc(F)cc2c2nnc(SCCN3CCCCC3)nc21,-5.8*,i,i,i,i,-78%*,i,36%*,80%*,i,i,
Cc1cccc(-c2noc(CN(C)C(=O)c3ccc4c(c3)OCO4)n2)c1,i,i,i,i,i,·,·,·,·,·,·,
CC(C)c1ccc(NC2CCCN(C(=O)C3=NN(C)C(=O)CC3)C2)cc1 (configuration not stated),i,i,i,i,i,·,·,·,·,·,·,
C=CCn1c(COc2ccccc2F)nnc1SCCN1C(=O)c2ccccc2C1=O,i,i,i,i,i,·,·,·,·,·,·,
Cc1ccccc1-c1cc(C(=O)Nc2sc(C(=O)OC(C)C)c(C)c2C#N)c2ccccc2n1,i,i,i,i,i,·,·,·,·,·,·,
Cc1c(C)n(C)c2ccc(C(=O)N3CCN(c4ccccc4)CC3)cc12,-7.2*,i,i,i,i,i,i,i,i,40%*,i,
[O-]/[N+](=C\c1ccncc1)c1ccc(Br)cc1,i,i,i,i,i,·,·,·,·,·,·,
Cn1c(O)c(/C=N/NC(=O)c2cc3ccccc3cc2O)c2ccccc21,i,33*,44*,105*,i,+,i,298%*,i,i,256%*,
O=C(Cc1c(F)cccc1Cl)Nc1ccccc1-c1ccccc1,i,i,i,i,i,·,·,·,·,·,·,
CN(NS(=O)(=O)c1ccc(Cl)cc1)c1nc(C(F)(F)F)nc2ccccc12,-5.6*,i,i,i,i,i,i,i,i,i,i,
Cc1ccc(NC(=S)NCCN(C2CCCCC2)C2CCCC2)cc1C,-5.2*,i,i,i,i,110%*,i,16%*,66%*,i,·,
CC1(C)Cc2c(C#N)c(NCc3ccco3)nc(-c3ccco3)c2CO1,i,i,i,i,i,·,·,·,·,·,·,
CCNCc1nc2cc(Cl)ccc2c(=O)[nH]1,i,i,i,i,i,·,·,·,·,·,·,
CC1CCC(C(=O)NC(C(=O)Nc2ccccn2)C(C)C)CC1 (configuration not stated),i,i,i,i,i,·,·,·,·,·,·,
C=CCc1ccc(OCC(O)CN2CCN(c3ccccc3OC)CC2)c(OC)c1 (configuration not stated),i,i,i,i,i,·,·,·,·,·,·,
O=C(CCl)N1CCN2C(=O)c3ccccc3C12c1ccc(Cl)cc1 (configuration not stated),i,i,i,i,i,·,·,·,·,·,·,
O=C(Nc1ccc(N2CCCC2)cc1)c1ccc(Br)o1,i,i,i,i,i,·,·,·,·,·,·,

# Source: PubChem (Johns Hopkins Ion Channel Center)
